How the values were obtained:
[1] = Inhibition of PDE4 in human U937 cell lysates assessed as residual cAMP after 2.5 mins by LANCE assay
[2] = Apparent permeability across apical to basolateral side in human Caco2 cells at 10 uM after 2 hrs by LC-MS/MS analysis; assay type: ADME, cell-based; settings: Caco-2
[3] = Inhibition of PDE4 in human PBMC assessed as reduction in LPS-induced TNFalpha release after 18 hrs by quantitative ELISA
[4] = Intrinsic clearance in human liver microsomes at 1 uM measured after 60 mins in presence NADPH by LC-MS/MS analysis; assay type: ADME, microsome; settings: read-out: CLH
Summary of the method: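 Compound at 1 μM with human liver microsomes (0.8 mg protein/mL) in Dulbecco's buffer pH 7.4, 1 mM NADPH, 37 °C, in duplicate. Sampled at 0, 5, 10, 20, 30 and 60 min, quenched with ice-cold acetonitrile, and unchanged compound measured by LC−MS/MS. No-NADPH controls; midazolam (1 μM) as phase I control.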

[5] = Apparent permeability across basolateral to apical side in human Caco2 cells at 10 uM after 2 hrs by LC-MS/MS analysis; assay type: ADME, cell-based; settings: Caco-2
[6] = Metabolic stability in human plasma assessed as compound remaining at 1 uM measured after 60 mins in presence of NADPH by LC-MS/MS analysis; assay type: ADME, cell-free; settings: read-out: Stability
[7] = Intrinsic clearance in human hepatocytes assessed per million cells at 1 uM measured after 90 mins by LC-MS/MS analysis; assay type: ADME, cell-based, Hepatocyte; settings: read-out: CLH
Summary of the method: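 Compound at 1 μM with hepatocytes (1 million cells/mL) in Leibovitz L-15 at 37 °C, in duplicate. Sampled at 0, 10, 20, 30, 60 and 90 min, quenched with ice-cold acetonitrile, centrifuged, and unchanged compound measured by LC−MS/MS. Included 7-ethoxycoumarin and 7-hydroxycoumarin activity controls and cell-free medium controls.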

[8] = Protein binding in human plasma at 5 uM after 5 hrs by LC-MS/MS analysis; assay type: ADME, cell-free; settings: read-out: PPB (converted)
[9] = Metabolic stability in human lung S9 fraction assessed as compound remaining at 1 uM measured after 60 mins in presence of NADPH by LC-MS/MS analysis; assay type: ADME; settings: read-out: Stability
Rattus norvegicus = experiment: Anti-inflammatory activity in OVA-induced airway inflammation Brown Norway rat model assessed inhibition of eosinophils recruitment in bronchoalveolar lavage fluid administered intratracheally as powder formulation 2 hrs before aerosolized OVA challenge measured at 24 hrs post aerosolized OVA challenge; assay type: functional
Summary of the method: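 Male Brown Norway rats sensitized i.p. with OVA (1 mg/rat) plus Al(OH)3 (100 mg/rat) in saline on 3 consecutive days. Challenged 2–3 weeks later with nose-only 1% OVA aerosol for 30 min. Lactose-blended dry powder (10 mg/kg total powder) insufflated intratracheally; dose taken from needle weight difference. BAL with 3 × 4 mL HBSS/EDTA/HEPES at 24 h; total and differential counts by automated counter. ED50 from fitted dose–response curve.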

[10] = Drug level in human hepatocytes treated with 3, 5 -Dichloro-4-( (S)-2-(3 -(cyclopropylmethoxy)-4-(difluoromethoxy)phenyl)-2-(((S)-1-((3- (dimethylcarbamoyl)-phenyl)sulfonyl)pyrrolidine-2-carbonyl)oxy)ethyl)pyridine 1-Oxide at 10 uM after 60 mins by LC-MS/MS analysis; assay type: ADME, cell-based, Hepatocyte; settings: 1 h
Summary of the method: (§1)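 Pooled mixed-sex cryopreserved human hepatocytes (1 million cells/mL) in Leibovitz L-15 at 37 °C, compound at 10 μM in duplicate. Sampled at 0 and 60 min. Protein-free supernatant evaporated under nitrogen, reconstituted in mobile phase and analysed by LC−MS/MS. Cell-free medium incubation for 60 min as control.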

[11] = Drug level in human hepatocytes treated with 3, 5-Dichloro-4-((S)-2-(3-(cyclopropylmethoxy)-4-(difluoromethoxy)phenyl)-2-((S)-3-(3-(dimethylcarbamoyl)-phenylsulfonyl)thiazolidine-2-carbonyloxy)ethyl)pyridine 1-Oxide at 10 uM after 60 mins by LC-MS/MS analysis; assay type: ADME, cell-based, Hepatocyte; settings: 1 h; summary of the method: as §1

Row | Structure (SMILES) | IC50 [1] [nM] | Papp A→B at 2 h, 10 µM [2] [×10⁻⁶ cm/s] | IC50 [3] [nM] | microsomal CLint at 1 µM [4] [µL/min/mg] | Papp B→A at 2 h, 10 µM [5] [×10⁻⁶ cm/s] | remaining at 1 h, 1 µM [6] [%] | hepatocyte CLint at 1 µM [7] [µL/min/1e6 cells] | fraction unbound at 5 h, 5 µM [8] | remaining at 1 h, 1 µM [9] [%] | Drug metabolism [10] | Drug metabolism [11] | inhibition (Rattus norvegicus) | ED50 (Rattus norvegicus; inhaled or nasal) [µmol/kg]
1 | CN(C)C(=O)c1cccc(S(=O)(=O)N2CSC[C@H]2C(=O)O[C@@H](Cc2c(Cl)c[n+]([O-])cc2Cl)c2ccc(OC(F)F)c(OCC3CC3)c2)c1 | 0.055 | 2.8 | 0.035 | 268 | 4.46 | 94 | 25.9 | 0.0017 | 52.1 |  |  |  | 
2 | CCCC1O[C@@H]2C[C@H]3[C@@H]4CCC5=CC(=O)C=C[C@]5(C)[C@H]4[C@@H](O)C[C@]3(C)[C@]2(C(=O)CO)O1 (stereo partly drawn) [BUDESONIDE] |  |  |  |  |  |  |  |  |  |  |  | Dose-dependent effect | 0.04
3 | CN(C)C(=O)c1cccc(S(=O)(=O)N2CCS[C@H]2C(=O)O[C@@H](Cc2c(Cl)c[n+]([O-])cc2Cl)c2ccc(OC(F)F)c(O)c2)c1 (relative stereo) | 0.183 to 1.95 |  | 1.95 |  |  |  |  |  |  |  | Metabolite_Detected |  | 
4 | [O-][n+]1cc(Cl)c(C[C@H](O)c2ccc(OC(F)F)c(OCC3CC3)c2)c(Cl)c1 |  |  | 480 |  |  |  |  |  |  | Metabolite_Detected | Metabolite_Detected |  | 
5 | Cc1cc(S(=O)(=O)N2CCS[C@H]2C(=O)O[C@@H](Cc2c(Cl)c[n+]([O-])cc2Cl)c2ccc(OC(F)F)c(OCC3CC3)c2)c(C)s1 (relative stereo) | 0.176 |  | 0.17 |  |  |  |  |  |  |  |  |  | 
6 | COc1ccc(S(=O)(=O)N2CCC[C@H]2C(=O)O[C@@H](Cc2c(Cl)c[n+]([O-])cc2Cl)c2ccc(OC(F)F)c(OCC3CC3)c2)cc1C(=O)N(C)C (relative stereo) | 0.0351 | 0.5 | 0.042 | 365 | 12.5 | 101 | 56.7 | 0.0032 | 71.6 |  |  |  | 

Continued, in another order:

Row | IC50 [1] [nM] | Papp A→B at 2 h, 10 µM [2] [×10⁻⁶ cm/s] | IC50 [3] [nM] | microsomal CLint at 1 µM [4] [µL/min/mg] | Papp B→A at 2 h, 10 µM [5] [×10⁻⁶ cm/s] | remaining at 1 h, 1 µM [6] [%] | hepatocyte CLint at 1 µM [7] [µL/min/1e6 cells] | fraction unbound at 5 h, 5 µM [8] | remaining at 1 h, 1 µM [9] [%] | Drug metabolism [10] | Drug metabolism [11] | Structure (SMILES) | inhibition (Rattus norvegicus) | ED50 (Rattus norvegicus; inhaled or nasal) [µmol/kg]
7 | 0.025 | 1.26 | 0.03 | 202 | 18.3 | 100 | 47.6 | 0.0016 | 63.5 |  |  | CNC(=O)c1cc(S(=O)(=O)N2CCS[C@H]2C(=O)O[C@@H](Cc2c(Cl)c[n+]([O-])cc2Cl)c2ccc(OC(F)F)c(OCC3CC3)c2)cn1C (relative stereo) |  | 
8 | 0.031 | 13.2 | 0.015 | 244 | 68.4 | 88.2 | 33.2 | 0.0023 | 59.7 |  |  | COc1ccc(S(=O)(=O)N2CCCC[C@H]2C(=O)O[C@@H](Cc2c(Cl)c[n+]([O-])cc2Cl)c2ccc(OC(F)F)c(OCC3CC3)c2)cc1C(=O)N(C)C (relative stereo) |  | 
9 | 0.041 | 0.25 | 0.057 | 200 | 0.82 | 101 | 53.8 | 0.004 | 50.7 |  |  | COc1ccc(S(=O)(=O)N2CCS[C@H]2C(=O)O[C@@H](Cc2c(Cl)c[n+]([O-])cc2Cl)c2ccc(OC(F)F)c(OCC3CC3)c2)cc1OC (relative stereo) |  | 
10 |  |  | > 1000 |  |  |  |  |  |  | Metabolite_Detected |  | CN(C)C(=O)c1cccc(S(=O)(=O)N2CCC[C@H]2C(=O)O)c1 |  | 
11 | 0.02 | 0.22 | 0.028 | 281 | 3.95 | 101 | 66.9 | 0.015 | 77.7 |  |  | Cn1cnc(S(=O)(=O)N2CCS[C@H]2C(=O)O[C@@H](Cc2c(Cl)c[n+]([O-])cc2Cl)c2ccc(OC(F)F)c(OCC3CC3)c2)c1 |  | 
12 | 0.056 | 21.7 | 0.012 | 363 | 73.4 | 104 | 64.6 | 0.0012 | 72.5 |  |  | CN(C)C(=O)c1cccc(S(=O)(=O)N2CCCC[C@H]2C(=O)O[C@@H](Cc2c(Cl)c[n+]([O-])cc2Cl)c2ccc(OC(F)F)c(OCC3CC3)c2)c1 (relative stereo) |  | 
13 | 0.031 |  | 0.12 |  |  |  |  |  |  |  |  | CN(C)C(=O)c1cccc(S(=O)(=O)N2CCC[C@@H](C(=O)O[C@@H](Cc3c(Cl)c[n+]([O-])cc3Cl)c3ccc(OC(F)F)c(OCC4CC4)c3)C2)c1 (relative stereo) |  | 
14 | 0.109 |  | 0.4 |  |  |  |  |  |  |  |  | O=C(O[C@@H](Cc1c(Cl)c[n+]([O-])cc1Cl)c1ccc(OC(F)F)c(OCC2CC2)c1)[C@@H]1CCCN1S(=O)(=O)c1ccccc1 (relative stereo) |  | 
15 | 0.026 | 0.23 | 0.022 | 360 | 7.67 | 98.8 | 47.6 | 0.0017 | 71.2 |  |  | COc1ccc(S(=O)(=O)N2CCS[C@H]2C(=O)O[C@@H](Cc2c(Cl)c[n+]([O-])cc2Cl)c2ccc(OC(F)F)c(OCC3CC3)c2)cc1C(=O)N(C)C (relative stereo) |  | 

— ChEMBL document CHEMBL4024768, “Discovery and Optimization of Thiazolidinyl and Pyrrolidinyl Derivatives as Inhaled PDE4 Inhibitors for Respiratory Diseases” (J Med Chem, 2017)
